Laboratory results reported in ChEMBL document CHEMBL1143684, “Exploring the structure-activity relationship of the ethylamine portion of 3-iodothyronamine for rat and mouse trace amine-associated receptor 1” (J Med Chem, 2007).

Biological target: Trace amine-associated receptor 1 (Mus musculus, UniProt Q923Y8)
Experiment: Activity at mouse TAAR1 expressed in HEK293 cells assessed as cAMP production
Format: functional, cell-based
Procedure, shortened: (§1)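 HEK293 cells stably expressing rat or mouse TAAR1, kept in fresh medium ≥2 h, harvested in KRH, preincubated 20-30 min with 200 µM IBMX. Cells boiled 20 min in acetate buffer. cAMP in cleared lysate read by EFC luminescence kit (18 h dark). Responses given as % of T1AM. EC50 from concentration-response fit, mean ± SEM of N independent triplicate runs.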

Trace amine-associated receptor 1 (Mus musculus, UniProt Q923Y8), sequence (Q923Y8 whole entry): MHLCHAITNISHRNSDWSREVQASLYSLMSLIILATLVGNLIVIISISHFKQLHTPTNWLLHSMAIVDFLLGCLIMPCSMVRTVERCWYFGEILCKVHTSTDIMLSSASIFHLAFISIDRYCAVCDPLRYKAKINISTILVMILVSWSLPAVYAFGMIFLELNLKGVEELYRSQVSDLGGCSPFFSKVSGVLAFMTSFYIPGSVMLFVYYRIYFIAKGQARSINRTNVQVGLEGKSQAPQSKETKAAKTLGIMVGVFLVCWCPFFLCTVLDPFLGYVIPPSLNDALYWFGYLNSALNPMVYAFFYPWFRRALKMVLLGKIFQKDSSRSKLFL

SMILES	EC50
NCC(Cc1ccccc1)c1ccc(Oc2ccccc2)cc1 (configuration not stated)	> 1000 nM
NCC(c1ccccc1)c1ccc(Oc2ccccc2)cc1 (configuration not stated)	> 1000 nM
NCCc1ccc(Oc2ccccc2)c2ccccc12	101 nM
COc1ccc(C(CN)c2ccccc2)c2ccccc12 (configuration not stated)	> 1000 nM
CC(CN)c1ccc(Oc2ccccc2)cc1 (configuration not stated)	> 1000 nM
C#CC(CN)c1ccc(Oc2ccccc2)cc1 (configuration not stated)	929 nM
NCC(c1ccccc1)c1cccc(Oc2ccccc2)c1 (configuration not stated)	> 1000 nM
CN(C)CCCNC(=O)c1ccc(Oc2ccccc2)cc1	> 1000 nM
NCC(C#Cc1ccccc1)c1ccc(Oc2ccccc2)cc1 (configuration not stated)	> 1000 nM
NCCc1ccc(Oc2ccc(O)cc2)c(I)c1	314 nM
CC(C)(CN)c1ccc(Oc2ccccc2)cc1	> 1000 nM
NCC(c1ccccc1)c1ccc(Oc2ccccc2)c2ccccc12 (configuration not stated)	> 1000 nM
NCC(c1ccccc1)c1ccc(O)c2ccccc12 (configuration not stated)	> 1000 nM
NCCc1ccc(Oc2ccccc2)cc1	420 nM

Biological target: Trace amine-associated receptor 1 (Rattus norvegicus) (UniProt Q923Y9)
Experiment: Efficacy at rat TAAR1 expressed in HEK293 cells assessed as stimulation of cAMP production at 10 uM relative to 3-iodothyronamine
Format: functional, cell-based

Trace amine-associated receptor 1 (Rattus norvegicus), sequence (Q923Y9 whole entry): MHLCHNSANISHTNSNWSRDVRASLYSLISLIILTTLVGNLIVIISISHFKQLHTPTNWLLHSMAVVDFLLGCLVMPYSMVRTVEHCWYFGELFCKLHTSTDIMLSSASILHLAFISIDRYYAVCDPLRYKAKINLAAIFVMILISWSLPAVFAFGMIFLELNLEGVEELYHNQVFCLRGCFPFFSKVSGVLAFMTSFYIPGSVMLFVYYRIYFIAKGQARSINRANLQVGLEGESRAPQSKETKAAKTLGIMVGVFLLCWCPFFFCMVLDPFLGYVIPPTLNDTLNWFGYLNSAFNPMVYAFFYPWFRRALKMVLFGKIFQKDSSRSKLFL

SMILES	Emax
NCC(Cc1ccccc1)c1ccc(Oc2ccccc2)cc1 (configuration not stated)	92%
NCC(c1ccccc1)c1ccc(Oc2ccccc2)cc1 (configuration not stated)	103%
NCCc1ccc(Oc2ccccc2)c2ccccc12	113%
COc1ccc(C(CN)c2ccccc2)c2ccccc12 (configuration not stated)	71%
CC(CN)c1ccc(Oc2ccccc2)cc1 (configuration not stated)	94%
C#CC(CN)c1ccc(Oc2ccccc2)cc1 (configuration not stated)	105%
NCC(c1ccccc1)c1cccc(Oc2ccccc2)c1 (configuration not stated)	131%
CN(C)CCCNC(=O)c1ccc(Oc2ccccc2)cc1	2%
NCC(C#Cc1ccccc1)c1ccc(Oc2ccccc2)cc1 (configuration not stated)	119%
NCCc1ccc(Oc2ccc(O)cc2)c(I)c1	100%
CC(C)(CN)c1ccc(Oc2ccccc2)cc1	13%
NCC(c1ccccc1)c1ccc(Oc2ccccc2)c2ccccc12 (configuration not stated)	100%
NCC(c1ccccc1)c1ccc(O)c2ccccc12 (configuration not stated)	89%
NCCc1ccc(Oc2ccccc2)cc1	93%

Biological target: Trace amine-associated receptor 1 (Mus musculus) (UniProt Q923Y8)
Experiment: Antagonist activity at mouse TAAR1 expressed in HEK293 cells at 10 uM assessed as inhibition of 3-iodothyronamine-induced cAMP production
Format: functional, cell-based
Design: scale not given: the % may be the effect or the level left
Procedure, shortened: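 Cells harvested in Krebs-Ringer-HEPES, preincubated 20-30 min with 200 µM IBMX, then exposed 1 h at 37 °C in KRH with 133 µM IBMX plus test compound at 10 µM (DMSO vehicle; forskolin 10 µM control). Cells lysed by boiling; cAMP measured by enzyme-fragment-complementation luminescence.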

Trace amine-associated receptor 1 (Mus musculus), sequence (Q923Y8 whole entry): as the sequence (Q923Y8 whole entry) above

SMILES	Activity
NCCc1ccc(Oc2ccc(O)cc2)c(I)c1	30%

Biological target: Trace amine-associated receptor 1 (Mus musculus) (UniProt Q923Y8)
Experiment: Efficacy at mouse TAAR1 expressed in HEK293 cells assessed as stimulation of cAMP production at 10 uM relative to 3-iodothyronamine
Format: functional, cell-based

SMILES	Emax
NCC(Cc1ccccc1)c1ccc(Oc2ccccc2)cc1 (configuration not stated)	31%
NCC(c1ccccc1)c1ccc(Oc2ccccc2)cc1 (configuration not stated)	35%
NCCc1ccc(Oc2ccccc2)c2ccccc12	104%
COc1ccc(C(CN)c2ccccc2)c2ccccc12 (configuration not stated)	14%
CC(CN)c1ccc(Oc2ccccc2)cc1 (configuration not stated)	72%
C#CC(CN)c1ccc(Oc2ccccc2)cc1 (configuration not stated)	79%
NCC(c1ccccc1)c1cccc(Oc2ccccc2)c1 (configuration not stated)	15%
CN(C)CCCNC(=O)c1ccc(Oc2ccccc2)cc1	0%
NCC(C#Cc1ccccc1)c1ccc(Oc2ccccc2)cc1 (configuration not stated)	2%
NCCc1ccc(Oc2ccc(O)cc2)c(I)c1	100%
CC(C)(CN)c1ccc(Oc2ccccc2)cc1	18%
NCC(c1ccccc1)c1ccc(Oc2ccccc2)c2ccccc12 (configuration not stated)	0%
NCC(c1ccccc1)c1ccc(O)c2ccccc12 (configuration not stated)	14%
NCCc1ccc(Oc2ccccc2)cc1	85%

Biological target: Trace amine-associated receptor 1 (Rattus norvegicus, UniProt Q923Y9)
Experiment: Activity at rat TAAR1 expressed in HEK293 cells assessed as cAMP production
Format: functional, cell-based
Procedure, shortened: as §1

Trace amine-associated receptor 1 (Rattus norvegicus, UniProt Q923Y9), sequence (Q923Y9 whole entry): as the sequence (Q923Y9 whole entry) above

SMILES	EC50
NCC(Cc1ccccc1)c1ccc(Oc2ccccc2)cc1 (configuration not stated)	140 nM
NCC(c1ccccc1)c1ccc(Oc2ccccc2)cc1 (configuration not stated)	28 nM
NCCc1ccc(Oc2ccccc2)c2ccccc12	26 nM
COc1ccc(C(CN)c2ccccc2)c2ccccc12 (configuration not stated)	270 nM
CC(CN)c1ccc(Oc2ccccc2)cc1 (configuration not stated)	250 nM
C#CC(CN)c1ccc(Oc2ccccc2)cc1 (configuration not stated)	41 nM
NCC(c1ccccc1)c1cccc(Oc2ccccc2)c1 (configuration not stated)	19 nM
CN(C)CCCNC(=O)c1ccc(Oc2ccccc2)cc1	> 1000 nM
NCC(C#Cc1ccccc1)c1ccc(Oc2ccccc2)cc1 (configuration not stated)	62 nM
NCCc1ccc(Oc2ccc(O)cc2)c(I)c1	33 nM
CC(C)(CN)c1ccc(Oc2ccccc2)cc1	> 1000 nM
NCC(c1ccccc1)c1ccc(Oc2ccccc2)c2ccccc12 (configuration not stated)	52 nM
NCC(c1ccccc1)c1ccc(O)c2ccccc12 (configuration not stated)	716 nM
NCCc1ccc(Oc2ccccc2)cc1	63 nM
